From ChEMBL document CHEMBL1153093, “Synthesis and structure-activity relationships of cassiarin A as potential antimalarials with vasorelaxant activity” (Bioorg Med Chem, 2009)
pIC50: −log10 of the molar value. The source made the active and inactive calls. The rule behind the calls is not given here.

How the values were obtained:
[1] = Selectivity index, ratio of IC50 for human MCF7 to IC50 for chloroquine-sensitive Plasmodium falciparum 3D7
Plasmodium falciparum = assay: Antimalarial activity against chloroquine-sensitive Plasmodium falciparum 3D7 by giemsa stain
MCF7 = assay: Cytotoxicity against human MCF7 cells after 48 hrs by MTT assay; assay type: cell-based; settings: MCF7, 48 h
Summary of the method: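 MCF7 human breast adenocarcinoma cells seeded at 5 × 10³ cells/well and preincubated 24 h at 37 °C, 5% CO₂. Compounds were added at various concentrations for 48 h at 37 °C. MTT solution (5 mg/mL stock) was added for 2 h, and formazan was dissolved in 10% SDS–0.01 N HCl. OD was read at 550/700 nm in triplicate wells, and IC₅₀ was taken from % living cells vs control.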

Aorta [2] = assay: Vasorelaxant activity in Wistar rat endothelium-intact thoracic aortic rings assessed as inhibition of phenylephrine-induced tissue contraction at 30 uM; assay type: functional, tissue-based
Summary of the method: (§1)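 Thoracic aorta rings, 3 mm, in Krebs–Henseleit solution (95% O₂/5% CO₂, 37 °C), equilibrated 60 min at 1.0 g resting tension. Rings were contracted with 3 × 10⁻⁷ M phenylephrine. Endothelium was accepted if 10⁻⁵ M acetylcholine gave 80% relaxation. At the contraction plateau, samples were added at 1 × 10⁻⁶–3 × 10⁻⁵ M. Tension was recorded isometrically; data are mean ± SEM with ANOVA/Bonferroni.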

[3] = Vasorelaxant activity in Wistar rat endothelium-intact thoracic aortic rings assessed as inhibition of phenylephrine-induced tissue contraction in presence of NO synthase-inhibitor L-NMMA; assay type: functional; settings: Thoracic aorta
Aorta [4] = assay: Vasorelaxant activity in Wistar rat endothelium-removed thoracic aortic rings assessed as inhibition of phenylephrine-induced tissue contraction; assay type: functional, tissue-based
Summary of the method: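 Isolated thoracic aorta rings, 3 mm, in oxygenated Krebs–Henseleit solution at 37 °C, equilibrated 60 min under 1.0 g tension. Rings were precontracted with 3 × 10⁻⁷ M phenylephrine, and at the plateau samples were added at 1 × 10⁻⁶–3 × 10⁻⁵ M. Relaxation was recorded by force transducer; data are mean ± SEM.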

Aorta [5] = assay: Vasorelaxant activity in Wistar rat endothelium-intact thoracic aortic rings assessed as inhibition of phenylephrine-induced tissue contraction; assay type: functional, tissue-based
Summary of the method: as §1

Row | Compound | Ratio IC50 [1] | pIC50 (Plasmodium falciparum) | pIC50 (MCF7) | Activity (Aorta [2]) | Activity [3] | Activity (Aorta [4]) | Activity (Aorta [5])
1 | Cc1cc2c3c(cc(C)n2C)cc(=O)cc3o1 | > 4.2 | 4.63 | < 4.00 | inactive |  |  | 
2 | CCCCn1c(C)cc2cc(=O)cc3oc(C)cc1c23 | > 23 | 5.38 | < 4.00 | inactive |  |  | 
3 | CC1=Cc2nc(C)cc3cc(OS(=O)(=O)C(F)(F)F)cc(c23)O1 | > 244 | 6.39 | < 4.00 |  |  |  | 
4 | Cc1cc2c3c(cc(C)n2-c2ccccc2)cc(=O)cc3o1 | > 1110 | 7.05 | < 4.00 | inactive |  |  | 
5 | CNC(=N)NCCC[C@H](N)C(=O)O |  |  |  |  | inactive |  | 
6 | CC1=Cc2nc(C)cc3cccc(c23)O1 [7-DEHYDROXYCASSIARIN A] | > 18 | 5.27 | < 4.00 |  |  |  | 
7 | CC(=O)Oc1cc2c3c(nc(C)cc3c1)C=C(C)O2 [ACETYLCASSIARIN A] | > 83 | 5.92 | < 4.00 |  |  |  | 
8 | CC1=Cc2nc(C)cc3cc(OC(=O)c4ccccc4)cc(c23)O1 [BENZOYLCASSIARIN A] | > 83 | 5.92 | < 4.00 |  |  |  | 
9 | CCCC(=O)Oc1cc2c3c(nc(C)cc3c1)C=C(C)O2 [BUTYROYLCASSIARIN A] | > 24 | 5.39 | < 4.00 | Active |  |  | 
10 | CC1=Cc2nc(C)cc3cc(OCc4ccccc4)cc(c23)O1 [CASSIARIN A BENZYL ETHER] | 4.8 | 4.83 | 4.14 |  |  |  | 
11 | CCCCOc1cc2c3c(nc(C)cc3c1)C=C(C)O2 [CASSIARIN A BUTYL ETHER] | > 26 | 5.52 | 4.12 |  |  |  | 
12 | COc1cc2c3c(nc(C)cc3c1)C=C(C)O2 [CASSIARIN A METHYL ETHER] | > 24 | 5.44 | 4.06 | Active |  | inactive | Dose-dependent effect
13 | CC1=Cc2nc(C)cc3cc(O)cc(c23)O1 [CASSIARIN A] | > 4350 | 7.64 | < 4.00 | Active |  | inactive | Dose-dependent effect
14 | COC(=O)CCCn1c(C)cc2cc(=O)cc3oc(C)cc1c23 [CASSIARIN B] | > 4.5 | 4.66 | < 4.00 | inactive |  |  | 
15 | CCN(CC)CCCC(C)Nc1ccnc2cc(Cl)ccc12 (configuration not stated) [CHLOROQUINE] |  |  | 4.44 |  |  |  | 
